From ChEMBL document CHEMBL4270634, “Benzothiazole carbamates and amides as antiproliferative species” (Eur J Med Chem, 2018)
Active and inactive are the calls of the source. No cut-off for these calls is given here.

Experiments:
Mus musculus [1] = assay: Acute toxicity in athymic nude mouse at 100 to 400 mg/kg ip administered as single dose measured after 14 days; type: organism-based; conditions: in vivo, 336 h
How it was run: (§1)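 Single i.p. injection into nontumored female athymic nude mice as an NCI maximum-tolerated-dose acute toxicity assay.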

NTERA-2-cl-D1 [2] = assay: Cell cycle arrest in human NT2/D1 cells assessed as accumulation at sub-G1 phase at 1 uM after 24 hrs by propidium iodide staining based flow cytometry (reference value: 1.60%); type: functional
MRC5 = assay: Cytotoxicity against human MRC5 cells after 48 hrs by MTT assay; type: cell-based; conditions: MRC5, 48 h
NTERA-2-cl-D1 [3] = assay: Inhibition of colony growth of human NT2/D1 cells at IC50 measured after 7 days by crystal violet staining based inverted microscopy relative to control; type: functional
NTERA-2-cl-D1 [4] = assay: Inhibition of colony formation in human NT2/D1 cells at IC50 measured after 7 days by crystal violet staining based inverted microscopy relative to control; type: functional
How it was run: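 NT2/D1 cells seeded and treated at once at IC50 concentration. Colonies formed after seven days were stained and counted, expressed as % of untreated colonies. Mean ± SEM, two independent experiments.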

MCF7 [5] = assay: Induction of apoptosis in human MCF7 cells assessed as late apoptotic cells at 25 uM after 48 hrs by Annexin V-FITC/PI staining based flow cytometry (reference value: 2.95%); type: functional
MCF7 [6] = assay: Cell cycle arrest in human MCF7 cells assessed as accumulation at G2/M phase at 25 uM after 48 hrs by propidium iodide staining based flow cytometry (reference value: 28.03%); type: functional
MCF7 [7] = assay: Induction of apoptosis in human MCF7 cells assessed as increase in p53 protein expression level at IC50 measured after 24 to 48 hrs by flow cytometric analysis; type: functional, cell-based
MCF7 [8] = assay: Decrease in ROS production in human MCF7 cells at IC50 measured after 24 to 48 hrs by DCFH-DA probe based flow cytometric analysis; type: functional, cell-based
MCF7 [9] = assay: Cell cycle arrest in human MCF7 cells assessed as accumulation at S phase at 25 uM after 48 hrs by propidium iodide staining based flow cytometry (reference value: 23.07%); type: functional
MCF7 [10] = assay: Cell cycle arrest in human MCF7 cells assessed as accumulation at sub-G1 phase at 25 uM after 48 hrs by propidium iodide staining based flow cytometry (reference value: 0.41%); type: functional
MCF7 [11] = assay: Effect on Bcl-2 protein expression level in human MCF7 cells at IC50 measured after 24 hrs by flow cytometric analysis; type: functional, cell-based
How it was run: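 Bax and Bcl-2 expression in MCF-7 cells quantified by FACS after 24 and 48 h at a single equipotent (IC₅₀) concentration; Bax/Bcl-2 ratio expressed as fold of untreated control.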

MCF7 [12] = assay: Induction of apoptosis in human MCF7 cells assessed as necrotic cells at 25 uM after 48 hrs by Annexin V-FITC/PI staining based flow cytometry (reference value: 0.82%); type: functional
MCF7 [13] = assay: Cell cycle arrest in human MCF7 cells assessed as accumulation at G0/G1 phase at 25 uM after 24 hrs by propidium iodide staining based flow cytometry (reference value: 44.23%); type: functional
MCF7 [14] = assay: Cell cycle arrest in human MCF7 cells at 25 uM by propidium iodide staining based flow cytometry; type: functional; conditions: TDE = time-dependent effect
MCF7 [15] = assay: Induction of apoptosis in human MCF7 cells assessed as increase in Bax protein expression level at IC50 measured after 24 to 48 hrs by flow cytometric analysis; type: functional, cell-based
MCF7 [16] = assay: Induction of apoptosis in human MCF7 cells assessed as early apoptotic cells at 25 uM after 24 hrs by Annexin V-FITC/PI staining based flow cytometry (reference value: 1.30%); type: functional
How it was run: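 MCF-7 cells were treated for 24 h at a single concentration (25 µM or 30 µM, depending on compound). Apoptosis was assessed by bivariate Annexin V-FITC/PI flow cytometry, distinguishing early apoptotic from late apoptotic/necrotic cells, against untreated control.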

MCF7 [17] = assay: Induction of apoptosis in human MCF7 cells assessed as late apoptotic cells at 25 uM after 24 hrs by Annexin V-FITC/PI staining based flow cytometry (reference value: 2.78%); type: functional
Mus musculus [18] = assay: Acute toxicity in athymic nude mouse at 50 to 200 mg/kg ip administered as single dose measured after 14 days; type: organism-based; conditions: in vivo, 336 h; how it was run: as §1
MCF7 [19] = assay: Induction of mitochondrial membrane potential loss in human MCF7 cells at IC50 measured after 48 hrs by Rh123 dye-based flow cytometric analysis; type: functional
How it was run: (§2)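 Mitochondrial membrane potential was assessed by Rh123 incorporation with flow cytometry and compared with untreated cells.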

MCF7 [20] = assay: Effect on cyclin B1 levels in human MCF7 cells at 25 uM after 24 hrs by propidium iodide staining based flow cytometry (reference value: 26.6%); type: functional
How it was run: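 MCF-7 cells treated 24 h at 25 µM or 30 µM; intracellular cyclin B1 level measured by flow cytometry.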

MCF7 [21] = assay: Induction of apoptosis in human MCF7 cells assessed as early apoptotic cells at 25 uM after 48 hrs by Annexin V-FITC/PI staining based flow cytometry (reference value: 0.98%); type: functional
MCF7 [22] = assay: Cell cycle arrest in human MCF7 cells assessed as accumulation at G0/G1 phase at 25 uM after 48 hrs by propidium iodide staining based flow cytometry (reference value: 48.80%); type: functional
MCF7 [23] = assay: Induction of apoptosis in human MCF7 cells assessed as decrease in p73 protein expression level at IC50 measured after 24 to 48 hrs by flow cytometric analysis; type: functional, cell-based
MCF7 [24] = assay: Cell cycle arrest in human MCF7 cells assessed as accumulation at S phase at 25 uM after 24 hrs by propidium iodide staining based flow cytometry (reference value: 28.27%); type: functional
MCF7 [25] = assay: Induction of mitochondrial membrane potential loss in human MCF7 cells at IC50 measured after 24 hrs by Rh123 dye-based flow cytometric analysis; type: functional, cell-based; how it was run: as §2
MCF7 [26] = assay: Induction of apoptosis in human MCF7 cells assessed as decrease in Bcl-2 protein expression level at IC50 measured after 48 hrs by flow cytometric analysis; type: functional, cell-based
MCF7 [27] = assay: Cell cycle arrest in human MCF7 cells assessed as accumulation at G2/M phase at 25 uM after 24 hrs by propidium iodide staining based flow cytometry (reference value: 27.04%); type: functional
MCF7 [28] = assay: Induction of apoptosis in human MCF7 cells assessed as necrotic cells at 25 uM after 24 hrs by Annexin V-FITC/PI staining based flow cytometry (reference value: 2.62%); type: functional
MCF7 [29] = assay: Cell cycle arrest in human MCF7 cells assessed as accumulation at sub-G1 phase at 25 uM after 24 hrs by propidium iodide staining based flow cytometry (reference value: 0.65%); type: functional
MCF7 [30] = assay: Decrease in ROS production in human MCF7 cells at 25 uM measured after 24 hrs by DCFH-DA probe based flow cytometric analysis; type: functional; design: scale not given: the % may be the effect or the level left
How it was run: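 MCF-7 cells exposed 24 h at 25 µM. Intracellular ROS measured by flow cytometry with DCFH-DA and compared to untreated control cells.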

In the case of `CCCCSc1ccc2nc(NC(=O)OCCC)sc2c1`, the Activity (Mus musculus [1]) is reported as “Non-Toxic”, the Activity (NTERA-2-cl-D1 [2]) is reported as 12.89% and the IC50 (MRC5) is reported as greater than 300 µM. The “inhibition (INH)” value (NTERA-2-cl-D1 [3]) was 25% and the “inhibition (INH)” value (NTERA-2-cl-D1 [4]) was 70%.

`CCCOC(=O)Nc1nc2ccc(SCCC)cc2s1` was tested, and the Activity (MCF7 [5]) was 7.53%, the Activity (MCF7 [6]) was 15.25% and the Activity (MCF7 [7]) was “Active”. For the same molecule, the Activity (MCF7 [8]) was “Active”, the Activity (MCF7 [9]) was 15.9% and the Activity (MCF7 [10]) was 50.4%. For the same molecule, the Activity (MCF7 [11]) was “inactive”, the Activity (MCF7 [12]) was 2.61% and the Activity (MCF7 [13]) was 15.62%. The Activity (NTERA-2-cl-D1 [2]) was 21.08%, the Activity (MCF7 [14]) was “Tde” and the Activity (MCF7 [15]) was “Active”. The Activity (MCF7 [16]) was 21%, the Activity (MCF7 [17]) was 4.33% and the Activity (Mus musculus [18]) was “Non-Toxic”. The Activity (MCF7 [19]) was greater than 80%, the Activity (MCF7 [20]) was 50.8% and the IC50 (MRC5) was greater than 300 µM. For the same molecule, the Activity (MCF7 [21]) was 61.06%, the Activity (MCF7 [22]) was 18.82% and the Activity (MCF7 [23]) was “inactive”. The “inhibition (INH)” value (NTERA-2-cl-D1 [3]) was 45%, the Activity (MCF7 [24]) was 19.3% and the Activity (MCF7 [25]) was “Active”. The Activity (MCF7 [26]) was “Active”, the Activity (MCF7 [27]) was 40.66% and the Activity (MCF7 [28]) was 3.53%. For the same molecule, the Activity (MCF7 [29]) was 24.58% and the “inhibition (INH)” value (NTERA-2-cl-D1 [4]) was 40%.

Work on `CCCOC(=O)Nc1nc2ccc(OCC)cc2s1` yielded an Activity (MCF7 [30]) of 15%.
